Measurements reported in article PMC6061379 (Clinical Drug Investigation, 2018).
Values joined by “and” are separate entries in the source; they are usually repeats but may differ in a detail not shown here. Equal values may be shown once. Read-outs that look alike come from different tables or passages of the source.

Key:
[1] = type: in vivo, human; conditions: for AUC0–∞, GLSMR (90% CI) versus normal renal function group / Cmax, GLSMR (90% CI) versus normal renal function group: plasma; for AUC0–∞, GLSMR (90% CI) versus normal renal function group / Cmax, GLSMR (90% CI) versus normal renal function group / CL/F, GLSMR (90% CI) versus normal renal function group / Increase in AUC0–∞ compared to subjects with normal renal function / Increase in Cmax compared to subjects with normal renal function: verinurad 15 mg; for CL/F total body clearance, GM (95% CI): verinurad 15 mg single oral dose, fasted
How it was run: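 Males aged 18–85 y with sUA 4.5–10 mg/dl, grouped by Cockcroft-Gault eCrCl (normal ≥90, mild 60–<90, moderate 30–<60, severe 15–<30 ml/min). Normal group matched for age and BMI. Single 15 mg dose. Serial blood sampled up to 72 h post-dose; plasma acidified. Parent and metabolites measured by validated LC-MS/MS. Non-compartmental parameters, ln-transformed, fixed-effects model, geometric mean ratios with 90% CI versus normal.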

[2] = Urinary pharmacokinetics after single oral verinurad 15 mg; type: in vivo, human; conditions: for fe0–72 fraction of drug excreted in urine unchanged from time zero to 72 h, GM (95% CI): verinurad 15 mg single oral dose; for CLR0–72, GLSMR (90% CI) versus normal renal function group / Decrease in renal clearance (CLR0-72) versus normal renal function: verinurad 15 mg
How it was run: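 Single 15 mg dose given to males grouped by Cockcroft-Gault creatinine clearance. Total-catch urine collected at 6–12 h intervals to 72 h post-dose. Parent and metabolites quantified by validated LC-MS/MS, with the acyl-glucuronide hydrolysed by 2 M KOH and measured as total aglycone. Renal clearance and fraction excreted unchanged over 0–72 h. Ln-transformed parameters compared with the normal group by fixed-effects model; geometric mean ratios with 90% CI.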

serum urate (sUA) = assay: Serum urate; type: in vivo, human; conditions: verinurad 15 mg; all groups
How it was run: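 Single 15 mg dose. Serial serum sampled on Day −1 (baseline) and Day 1 at preset times up to 72 h post-dose. Urate measured enzymatically. Percent change from baseline time-matched to Day −1, with maximal and mean changes derived per renal-function group.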

urinary uric acid = assay: Urinary uric acid pharmacodynamics after verinurad 15 mg; type: in vivo, human; conditions: for AeUR,0–24 h amount of urinary uric acid recovered in urine, mean (SD) / FEUA,0–24 h fractional excretion of uric acid, mean (SD) / ReUR,0–24 h rate of urinary uric acid excretion, mean (SD): following verinurad 15 mg
How it was run: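 Total-catch urine collected at 6–12 h intervals to 72 h after a single 15 mg dose, with a Day −1 baseline. Urate and creatinine in serum and urine measured by enzymatic method.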

Safety assessments = type: in vivo, human; conditions: for Number of adverse events / Subjects with adverse events, n (%): treatment-emergent; for Number of adverse events / Subjects with adverse events, n (%) / Number of adverse events of mild severity / Number of adverse events of moderate severity / Severe/life-threatening adverse events / Subjects with adverse events of mild severity, n (%) / Subjects with adverse events of moderate severity, n (%): verinurad 15 mg
How it was run: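 Males with normal or impaired renal function were housed in the study centre from Day −2 until final procedures after a single 15 mg dose. Assessments covered adverse events (MedDRA v17.0), clinical laboratory tests, vital signs, ECGs and physical examinations. Clinically relevant laboratory abnormalities were graded for severity by the investigator using Rheumatology Common Toxicity Criteria v2.0.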

Plasma protein binding = type: in vitro ADME; conditions: human
URAT1 = conditions: read-out: half-maximal inhibitory constant in inhibiting URAT1; cited from earlier work
[3] = humans, cited from earlier work
sUA = conditions: doses as low as; cited from earlier work
[4] = moderate renal impairment (N = 7)
[5] = severe renal impairment (N = 7)
[6] = moderate renal impairment (N = 8)
[7] = verinurad 15 mg single dose, all groups

With CC(C)(Sc1ccncc1-c1ccc(C#N)c2ccccc12)C(=O)O [Verinurad] the “AUC0–∞, GLSMR (90% CI) versus normal renal function group” value ([1]; mild renal impairment) was 124% (88.8–173), the “Cmax, GLSMR (90% CI) versus normal renal function group” value ([1]; mild renal impairment) was 153% (115–203) and the “AUC0–∞, GLSMR (90% CI) versus normal renal function group” value ([1]; moderate renal impairment) was 248% (168–366). For the same molecule, the “Cmax, GLSMR (90% CI) versus normal renal function group” value ([1]; moderate renal impairment) was 173% (131–230), the “AUC0–∞, GLSMR (90% CI) versus normal renal function group” value ([1]; severe renal impairment) was 230% (146–363) and the “Cmax, GLSMR (90% CI) versus normal renal function group” value ([1]; severe renal impairment) was 228% (155–336). The “CL/F total body clearance, GM (95% CI)” value ([1]; mild renal impairment (N = 8)) was 74.8 (53.7–104) L/h, the “CL/F total body clearance, GM (95% CI)” value [1, 4] was 37.3 (23.7–58.9) L/h and the “CL/F total body clearance, GM (95% CI)” value ([1]; normal renal function (N = 8)) was 92.6 (68.7–125) L/h. For the same molecule, the “CL/F total body clearance, GM (95% CI)” value [1, 5] was 40.3 (22.6–71.7) L/h, the “CL/F, GLSMR (90% CI) versus normal renal function group” value ([1]; mild renal impairment) was 80.8% (57.9–113) and the “Increase in AUC0–∞ compared to subjects with normal renal function” value (“Increase in AUC0–∞ compared to subjects” below) ([1]; mild renal impairment) was 24%. The “Increase in Cmax compared to subjects with normal renal function” value (“Increase in Cmax compared to subjects” for short) ([1]; mild renal impairment) was 53%, the “CL/F, GLSMR (90% CI) versus normal renal function group” value ([1]; moderate renal impairment) was 40.3% (27.3–59.5) and the “Increase in AUC0–∞ compared to subjects” value ([1]; moderate renal impairment) was 148%. The “Increase in Cmax compared to subjects” value ([1]; moderate renal impairment) was 73%, the “CL/F, GLSMR (90% CI) versus normal renal function group” value ([1]; severe renal impairment) was 43.5% (27.5–68.7) and the “Increase in AUC0–∞ compared to subjects” value ([1]; severe renal impairment) was 130%. For the same molecule, the “Increase in Cmax compared to subjects” value ([1]; severe renal impairment) was 128%, the “fe0–72 fraction of drug excreted in urine unchanged from time zero to 72 h, GM (95% CI)” value [2, 4] was 1.05 (0.561–1.96) % and the “fe0–72 fraction of drug excreted in urine unchanged from time zero to 72 h, GM (95% CI)” value ([2]; normal renal function (N = 8)) was 0.814 (0.508–1.31) %. For the same molecule, the “fe0–72 fraction of drug excreted in urine unchanged from time zero to 72 h, GM (95% CI)” value [2, 5] was 0.362 (0.202–0.647) %, the “CLR0–72, GLSMR (90% CI) versus normal renal function group” value ([2]; mild renal impairment) was 95.4% (60.6–150) and the “Decrease in renal clearance (CLR0-72) versus normal renal function” value (“Decrease in renal clearance” below) ([2]; mild renal impairment) was 5% and 4.6%. For the same molecule, the “CLR0–72, GLSMR (90% CI) versus normal renal function group” value ([2]; moderate renal impairment) was 58.3% (30.2–113), the “Decrease in renal clearance” value ([2]; moderate renal impairment) was 42% and the “CLR0–72, GLSMR (90% CI) versus normal renal function group” value ([2]; severe renal impairment) was 21.2% (13.6–32.8). For the same molecule, the “Decrease in renal clearance” value ([2]; severe renal impairment) was 79%, the “Time post-dose at which maximal percent change in sUA occurred” value (serum urate (sUA)) was “approximately 12 h” and the “AeUR,0–24 h amount of urinary uric acid recovered in urine, mean (SD)” value (“AeUR,0–24 h amount … (SD)” for short) (urinary uric acid; mild renal impairment (N = 8)) was 880 (225) mg. The “FEUA,0–24 h fractional excretion of uric acid, mean (SD)” value (“FEUA,0–24 h fractional excretion … (SD)” for short) (urinary uric acid; mild renal impairment (N = 8)) was 16.2 (5.68) %, the “ReUR,0–24 h rate of urinary uric acid excretion, mean (SD)” value (“ReUR,0–24 h rate … (SD)” below) (urinary uric acid; mild renal impairment (N = 8)) was 36.6 (9.39) mg/h and the “AeUR,0–24 h amount … (SD)” value (urinary uric acid; [4]) was 707 (334) mg. For the same molecule, the “FEUA,0–24 h fractional excretion … (SD)” value (urinary uric acid; [4]) was 13.0 (7.48) %, the “ReUR,0–24 h rate … (SD)” value (urinary uric acid; [4]) was 29.3 (13.8) mg/h and the “AeUR,0–24 h amount … (SD)” value (urinary uric acid; normal renal function (N = 8)) was 969 (299) mg. The “FEUA,0–24 h fractional excretion … (SD)” value (urinary uric acid; normal renal function (N = 8)) was 13.8 (6.24) %, the “ReUR,0–24 h rate … (SD)” value (urinary uric acid; normal renal function (N = 8)) was 40.1 (12.1) mg/h and the “AeUR,0–24 h amount … (SD)” value (urinary uric acid; [5]) was 393 (144) mg. The “FEUA,0–24 h fractional excretion … (SD)” value (urinary uric acid; [5]) was 12.7 (6.43) %, the “ReUR,0–24 h rate … (SD)” value (urinary uric acid; [5]) was 16.3 (6.02) mg/h and the “Time post-dose by which ReUR returned to baseline” value (urinary uric acid; verinurad 15 mg) was no more than 12 h. For the same molecule, the “Subjects with TEAE possibly related to verinurad” value (Safety assessments; control group, oropharyngeal pain and rhinorrhea) was “One subject”, the “Number of adverse events” value (Safety assessments; mild renal impairment (N = 8)) was 3 and the “Subjects with adverse events, n (%)” value (Safety assessments; mild renal impairment (N = 8)) was 3 (37.5%). The “Number of adverse events” value (Safety assessments; [6]) was 2, the “Subjects with adverse events, n (%)” value (Safety assessments; [6]) was 1 (12.5%) and the “Number of adverse events” value (Safety assessments; normal renal function (N = 8)) was 5. The “Subjects with adverse events, n (%)” value (Safety assessments; normal renal function (N = 8)) was 1 (12.5%), the “Number of adverse events” value (Safety assessments; [5]) was 2 and the “Subjects with adverse events, n (%)” value (Safety assessments; [5]) was 2 (28.6%). The Adverse event-related withdrawals (Safety assessments; [7]) was “no AE-related withdrawals”, the “Changes in laboratory values or vital signs” value (Safety assessments; [7]) was “No clinically meaningful changes” and the Serious adverse events (Safety assessments; [7]) was “no serious AEs”. For the same molecule, the Tolerability (Safety assessments; [7]) was “well tolerated”, the “Number of adverse events of mild severity” value (“Number … of mild severity” for short) (Safety assessments; mild renal impairment (N = 8)) was 2 and the “Number of adverse events of moderate severity” value (“Number … of moderate severity” for short) (Safety assessments; mild renal impairment (N = 8)) was 1. For the same molecule, the Severe/life-threatening adverse events (Safety assessments; mild renal impairment (N = 8)) was 0, the “Subjects with adverse events of mild severity, n (%)” value (“Subjects … of mild severity, n (%)” for short) (Safety assessments; mild renal impairment (N = 8)) was 2 (25.0%) and the “Subjects with adverse events of moderate severity, n (%)” value (“Subjects … of moderate severity, n (%)” below) (Safety assessments; mild renal impairment (N = 8)) was 1 (12.5%). The “Number … of mild severity” value (Safety assessments; [6]) was 1, the “Number … of moderate severity” value (Safety assessments; [6]) was 1 and the Severe/life-threatening adverse events (Safety assessments; [6]) was 0. The “Subjects … of mild severity, n (%)” value (Safety assessments; [6]) was 1 (12.5%), the “Subjects … of moderate severity, n (%)” value (Safety assessments; [6]) was 1 (12.5%) and the “Number … of mild severity” value (Safety assessments; normal renal function (N = 8)) was 4. For the same molecule, the “Number … of moderate severity” value (Safety assessments; normal renal function (N = 8)) was 1, the Severe/life-threatening adverse events (Safety assessments; normal renal function (N = 8)) was 0 and the “Subjects … of mild severity, n (%)” value (Safety assessments; normal renal function (N = 8)) was 1 (12.5%). The “Subjects … of moderate severity, n (%)” value (Safety assessments; normal renal function (N = 8)) was 1 (12.5%), the “Number … of mild severity” value (Safety assessments; [5]) was 1 and the “Number … of moderate severity” value (Safety assessments; [5]) was 1. For the same molecule, the Severe/life-threatening adverse events (Safety assessments; [5]) was 0, the “Subjects … of mild severity, n (%)” value (Safety assessments; [5]) was 1 (14.3%) and the “Subjects … of moderate severity, n (%)” value (Safety assessments; [5]) was 1 (14.3%). The fraction unbound (Plasma protein binding) was 0.013 to 0.024, the IC50 (URAT1) was 36 nM and the “Parent drug excreted unchanged in urine” value ([3]; ref 21) was “about 2%”. The “Parent drug excreted unchanged in urine” value ([3]; ref 26) was “about 2%” and the “Lowest dose providing sUA lowering in humans” value (sUA) was 2.5 mg.
